# Screening data (PubChem BioAssay)
# rCAG binder – binders of r(CAG) RNA repeats, primary screen, biochemical, fluorescence | r(CAG) RNA repeat, TO-PRO-1 dye displacement fluorescence | inhibition, % at 3 µM | actives 1.3% (n = 370,000);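 active means inhibition above the plate cutoff, the mean of all test compounds on that plate plus 3 SD, cut at about 35% in these data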;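 further: 0% = DMSO alone and 100% = 100 µM mitoxantrone as full dye displacement; higher means more dye released from RNA so lower well fluorescence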
# Exocytosis inh – LAMP-1 surface exposure blockers, TALL-104 cells – cell-based, flow cytometry, MLPCN library, primary screen | TALL-104 LAMP-1 surface exposure; cells stimulated with thapsigargin and PMA | inhibition, % at 10 µM | actives 0.66% (n = 360,000) | AID 651702, 2012;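 active means inhibition above about 55%, limit read from the data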
# B2AR ag – beta2AR agonists driving receptor internalization, primary screen, cell-based, FAP fluorogen, flow cytometry; Beta-2 adrenergic receptor (Homo sapiens), P07550; Am2.2-beta2AR cells; response, % (test concentration not listed); actives 0.43% (n = 340,000);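 active means response above a set limit, near 3 SD of response in nonfluorescent compounds, cut at about 42% in these data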
# Target sequence (P07550 whole entry, looked up): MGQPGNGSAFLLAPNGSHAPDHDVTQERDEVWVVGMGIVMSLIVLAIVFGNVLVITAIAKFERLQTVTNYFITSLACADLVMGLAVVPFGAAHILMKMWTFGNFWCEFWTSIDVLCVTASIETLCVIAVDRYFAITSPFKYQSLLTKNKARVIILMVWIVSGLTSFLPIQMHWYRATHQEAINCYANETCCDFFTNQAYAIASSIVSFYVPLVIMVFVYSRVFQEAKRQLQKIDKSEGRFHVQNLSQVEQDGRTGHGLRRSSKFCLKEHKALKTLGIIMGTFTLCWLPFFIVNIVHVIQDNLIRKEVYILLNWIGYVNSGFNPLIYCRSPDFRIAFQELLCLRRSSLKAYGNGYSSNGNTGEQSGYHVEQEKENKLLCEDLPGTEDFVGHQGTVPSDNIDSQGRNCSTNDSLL
# MPTP inh – mitochondrial permeability transition pore inhibitors, primary screen, biochemical, isolated mouse mitochondria, absorbance; Ca2+ swelling absorbance, 30 min; inhibition, % at 10 µM; actives 1.4% (n = 360,000); AID 602449, 2012;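 active means inhibition of 50% or more, scaled per plate between neutral and stimulator controls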;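 further: 0% = DMSO wells given calcium and 100% = 1 mM EGTA wells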
# T cell modulator – modulators of CD8 T cell-vesicle binding, primary screen, mouse 2C CD8+ T cells, flow cytometry | actives 0.068% (n = 330,000) | 2C CD8+ T cell-vesicle binding; stronger effect = lower value | response (vesicle binding), % at 7 µM;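 active means response, share of CD8 T cells binding vesicles, and their 90th percentile fluorescence all below set limits, cut at about 80% in these data, passing the limit was not always enough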;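 further: values below 100% mean blocked vesicle binding to the CD8+ T cells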
#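 incubation = binding step 1.5 h, 37 °C, antibody labelling 20 min, ice | test system = 2C mouse CD8+ T cells | read-out basis = percent CD8+ FL2 mean versus row control | controls = Peptide-free naked vesicles (low) and QL9 vesicles with 0.7% DMSO vehicle (high) | detection = flow cytometry of vesicle-bound cells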
# V-ATPase pH – regulators of yeast V-ATPase proton pumping, primary screen, pHLuorin cytosolic pH fluorescence; S. cerevisiae; response, % at 10 µM; actives 0.37% (n = 350,000); in the data active means response mostly above about 7.3%, no sharp cut-off; inactive means mostly below about 5.4%; further: actives read high
# rCAG bind conf – small molecules binding CAG repeat RNA – biochemical, fluorescence, confirmation; shares compounds with rCAG binder; r(CAG) RNA repeat, TO-PRO-1 dye displacement fluorescence; inhibition, % at 3 µM; actives 70% (n = 4,300); AID 652065, 2013;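 active means inhibition above a per-plate cutoff, the mean inhibition of sample wells plus 3 SD, cut at about 35% in these data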;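 further: loss of TO-PRO-1 fluorescence as compound displaces dye from 1x1 AA loop RNA; 0% = DMSO only wells and 100% = 100 µM mitoxantrone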
# DNA CAG counter – displacement of TO-PRO-1 from CAG DNA duplex, counter-screen for rCAG RNA repeat binder project, biochemical, fluorescence, TO-PRO-1 dye, d(CAG) DNA oligo. shares compounds with rCAG binder. d(CAG) DNA oligo TO-PRO-1 dye displacement. inhibition, % at 3 µM. actives 94% (n = 4,300);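 active means inhibition above its plate's cutoff, the mean test-well inhibition plus 3 SD, cut at about 4.8% in these data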;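 further: 0% = DNA dye mix with DMSO and 100% = 100 µM mitoxantrone; hits displace the dye from DNA and so lower well fluorescence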
# The depositor's hits bear a star; i = inactive; · = no result given. This is a sample that favours compounds with a hit; in the whole collection about 3.8% have one here.
SMILES,rCAG binder,Exocytosis inh,B2AR ag,MPTP inh,T cell modulator,V-ATPase pH,rCAG bind conf,DNA CAG counter
CSc1ccccc1NC(=O)CN(C)C(=O)Cc1c[nH]c2ccccc12,5,7,5,-2,324,-2,·,·
CC(C)(C)C1CCc2c(sc(NC(=O)C3CC=CCC3C(=O)O)c2C#N)C1 (stereo not drawn),80*,0,1,34,244,-1,72*,36*
Cc1ccc(N2C(=O)/C(=C/c3ccco3)SC2=S)cc1,44*,3,16,2,200,0,10,5.7*
O=C(CNC(=O)/C=C/c1ccco1)N=Nc1c(O)[nH]c2ccccc12,35*,3,5,2,650,0,40*,17*
C[C@H](O)[C@@H]1C(=O)N2CCc3c([nH]c4cccc(-c5ccccc5)c34)[C@@H]2C[C@@H]1N(C)C(=O)Nc1ccccc1,8,·,·,·,·,·,·,·
O=C(Cc1nnc(NC(=O)Nc2ccc(F)cc2)s1)Nc1ccccc1,38*,7,-3,3,228,-2,27,15*
O=c1c2ccccc2oc2cc(-c3ccc4[nH]ccc4c3)ccc12,35*,-3,-9,0,·,-2,22,11*
O=C(Nc1nccs1)C(c1ccccc1)N1CCCCC1 (stereo not drawn),-1,-2,-8,0,229,-2,·,·
O=C(O)c1cccc2[nH]c(C(F)(F)F)nc12,3,-2,-10,-7,347,-2,·,·
COC(=O)[C@]12CCCCC=C1N(Cc1ccc(OC)cc1)C(=O)[C@@H]2CC(=O)NCCCN1CCCC1=O,0,·,·,·,·,·,·,·
FC(F)(F)Oc1cccc(Cn2ccc3ccc(-c4ccc5ccn(Cc6ccccc6)c5c4)cc32)c1,55*,·,·,·,·,·,14,8.9*
CCc1nnc(NS(=O)(=O)c2ccc(N/C=C\C(=O)c3ccc4ccccc4c3)cc2)s1,71*,14,11,10,267,-2,86*,61*
Cc1ccccc1S(=O)(=O)N1[C@@H](c2ccc(Cl)cc2)C(C(=O)O)=CC[C@H]1c1ccc(Cl)cc1,80*,2,5,1,325,0,80*,40*
Cc1[nH]c2ccccc2c1CC(=O)Nc1ccc(Nc2cccnc2)c(-c2ccc(C(C)(C)C)cc2)c1,19,·,·,·,·,·,·,·
CSc1ccc(S(=O)(=O)NCc2ccccc2)cc1,-1,-1,-9,-3,301,7,·,·
CCOC(=O)Cc1nc(N2CCN(C(=O)C3CCCO3)CC2)c2c(C)c(C(=O)OCC)sc2n1 (stereo not drawn),3,·,·,·,·,·,·,·
COc1ccc(-c2nc3ccccc3[nH]2)cc1,0,-1,-7,-1,687,-1,·,·
C=CCOc1ccc(/C=C2\SC(=S)N(NS(=O)(=O)c3ccccc3)C2=O)cc1,88*,-5,4,4,203,-1,79*,46*
O=C(O)c1[nH]c2ccccc2c1C(c1c(F)cccc1Cl)c1c(C(=O)O)[nH]c2ccccc12,57*,-4,-7,-1,155,0,32,8.0*
CC(=O)Nc1ccc(S(=O)(=O)Nc2nc3ccccc3nc2Nc2ccc(S(N)(=O)=O)cc2)cc1,52*,-4,-2,1,868,4,35*,8.3*
Cc1ccc(S(=O)(=O)NN2C(=O)/C(=C/c3ccccn3)SC2=S)cc1,45*,2,5,1,349,-1,35*,8.5*
O=[N+]([O-])c1cc(S(=O)(=O)O)cc([N+](=O)[O-])c1NN(c1ccccc1)c1ccccc1,48*,-18,9,0,312,2,36*,11*
CCOC(=O)[C@@]12CCC3=C1N(CCC3)C(=O)[C@H](CC(=O)NCc1cccs1)C2,3,·,·,·,·,·,·,·
